Results as given in ChEMBL document CHEMBL4411331, “6-Amino-3-methylpyrimidinones as Potent, Selective, and Orally Efficacious SHP2 Inhibitors” (J Med Chem, 2019).
≈ marks a conversion by molar mass, not a printed value.

Tests used:
[1] = Apparent permeability across apical to basolateral side in human Caco2 cells; assay type: ADME, cell-based; settings: Caco-2
[2] = Intrinsic clearance in rat liver microsomes; assay type: ADME, Microsome; settings: read-out: CLH
[3] = Half life in rat liver microsomes; assay type: ADME, Microsome
[4] = Dose normalized AUC in rat at 1 mg/kg, po; assay type: ADME, organism-based; settings: in vivo
[5] = Oral bioavailability in rat at 1 mg/kg; assay type: ADME, organism-based; settings: in vivo
[6] = Intrinsic clearance in mouse liver microsomes; assay type: ADME, Microsome; settings: read-out: CLH
[7] = Half life in mouse liver microsomes; assay type: ADME, Microsome
[8] = Aqueous solubility of the compound in 6.8 pH buffer; assay type: physicochemical; settings: pH 6.8 buffer
[9] = Drug uptake in human Detroit 562 cells xenografted NU/NU mouse at 20 to 80 mg/kg, po BID; assay type: ADME, organism-based; settings: in vivo
Summary of the method: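 Detroit-562 xenografts (5 x 10^5 cells subcutaneously in 50% matrigel/HBSS) were grown in female athymic NU/NU mice. At about 300 mm3 the mice were dosed by oral gavage, with 0.5% methylcellulose/0.1% Tween 80 as the vehicle control. Mice were euthanized at set times, and plasma and tumor fragments were collected for compound concentration.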

[10] = Clearance in rat; assay type: ADME; settings: in vivo
[11] = Half life in rat; assay type: ADME; settings: in vivo
[12] = Permeability in human Caco2 cells; assay type: ADME, cell-based; settings: Caco-2, read-out: permeability
[13] = Oral bioavailability in rat at 6 mg/kg; assay type: ADME, organism-based; settings: in vivo
[14] = Dose normalized AUC in rat at 6 mg/kg, po; assay type: ADME, organism-based; settings: in vivo

Papp A→B [1] [×10⁻⁶ cm/s] | microsomal CLint [2] [µL/min/mg] | half-life [3] [h] | AUC/dose [4] [µM·h] | bioavailability [5] [%] | microsomal CLint [6] [µL/min/mg] | half-life [7] [h] | solubility [8] [µM] | Drug uptake [9] | clearance [10] [mL/min/kg] | half-life [11] [h] | Papp [12] [×10⁻⁶ cm/s] | bioavailability [13] [%] | AUC/dose [14] [µM·h] | Structure (SMILES)
1.02 | 7.9 to 11.1 | > 2 | 0.45 | 29 | 7.9 to 11.1 | > 2 | 980 (≈ 461 µg/mL) | Dose-dependent effect | 21 | 10.9 |  |  |  | C[C@@H]1OCC2(CCN(c3nc(N)c(Sc4cccnc4C(F)(F)F)c(=O)n3C)CC2)[C@@H]1N
 |  |  |  |  |  |  | 250 (≈ 107 µg/mL) |  |  |  | 2.5 |  |  | Cn1c(N2CCC(C)(CN)CC2)nc(N)c(Sc2cccc(Cl)c2Cl)c1=O
6.8 | 39.3 | 0.617 | 0.95 | 38 |  |  |  |  |  |  |  |  |  | C[C@@H]1OCC2(CCN(c3nc(N)c(Sc4cccc(Cl)c4Cl)c(=O)n3C)CC2)[C@@H]1N
< 0.5 | 3.4 | 6.6 |  |  |  |  |  |  |  |  |  | 1 | 0.03 | C[C@H]1C[C@@H](N)C2(CCN(c3nc(N)c(Sc4cccnc4C(F)(F)F)c(=O)n3C)CC2)C1
